Measured values collected from several papers.
Protocols differ between the studies behind these lines.
Read-out: cell growth or viability

COc1cc(Nc2nccc(-c3cnn4nc(OC)ccc34)n2)cc(C(F)(F)F)c1
IC50 (T84; ATP luminescence): 1.3 µM

CC(=NN=c1scc(-c2ccccc2)n1C)c1c(O)c2ccccc2oc1=O
IC50 (human Skin fibroblast; MTT; 48 h): > 100 µM

CC(C)C[C@H](NC(=O)[C@H](Cc1ccccc1)NC(=O)c1cnccn1)B(O)O
IC50 (T84; ATP luminescence): 0.018 µM

Oc1ccc(Nc2nc(-c3ccc(Cl)cc3)cs2)cc1
IC50 (WM278; MTS; 72 h): 23.6 µM

CC1(C)CCC(CN2CCN(c3ccc(C(=O)NS(=O)(=O)c4ccc(NCC5CCOCC5)c([N+](=O)[O-])c4)c(Oc4cnc5[nH]ccc5c4)c3)CC2)=C(c2ccc(Cl)cc2)C1
IC50 (MB002; 7 days): > 10 µM

CC(=NN=c1sc(N=Nc2ccccc2)c(C)n1C)c1c(O)c2ccccc2oc1=O
IC50 (human Skin fibroblast; MTT; 48 h): > 100 µM

CN1CCN(CCOc2cc(OC3CCOCC3)c3c(Nc4c(Cl)ccc5c4OCO5)ncnc3c2)CC1
IC50 (HD-MB03; 7 days): > 10 µM

O=C(N/N=C/c1c(O)ccc2ccccc12)c1cc(-c2ccc3ccccc3c2)n[nH]1
IC50 (WM278; MTS; 48 h): 8 µM

Cn1ncnc1[C@H]1c2n[nH]c(=O)c3cc(F)cc(c23)N[C@@H]1c1ccc(F)cc1
IC50 (MB002; 7 days): 0.00373 µM

CC(=O)c1sc(=NN=C(C)c2c(O)c3ccccc3oc2=O)[nH]c1C
IC50 (human Skin fibroblast; MTT; 48 h): > 100 µM
